The subject of data set [1] is Mus musculus. In words: Antiinflammatory activity in ovalbumin-sensitized Balb/c mouse asthma model model assessed as reduction of goblet cell hyperplasia in lungs at 1 mg/kg, po by PAS staining. Type of data set: functional, organism-based. Set-up: dose 1 mg/kg. In a few lines:
(§1)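 Male Balb/c mice, 6 weeks old and 20-25 g, n = 6 per group, were sensitized ip on days 0 and 14 with 100 μg OVA precipitated with 20 mg aluminum hydroxide in 200 μl PBS. They were challenged intranasally with 1% OVA in 50 μl PBS on days 15, 17, 19, 21, 23 and 25, and sacrificed on day 27.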

The test system of data set [2] is Mus musculus. Briefly: Antiinflammatory activity in ovalbumin-sensitized Balb/c mouse asthma model model assessed as reduction in methacholine-induced airway hyperresponsiveness at 1 mg/kg, po. Format: functional, organism-based. Set-up: dose 1 mg/kg. In outline: (§2)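 AHR was read in OVA-sensitized/challenged Balb/c mice (n = 6 per group) 24 h after the final allergen challenge, by barometric whole-body plethysmography. A 3 min baseline came first, then inhalation of methacholine at 50 or 100 mg ml⁻¹, with the read-out as enhanced pause (Penh).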

For data set [3], the system named is Mus musculus. Briefly: Antiinflammatory activity in ovalbumin-sensitized Balb/c mouse asthma model model assessed as reduction of eosinophils, neutrophils, lymphocytes, and macrophages level in BAL fluid at 1 mg/kg, po. Format: functional, organism-based. Set-up: dose 1 mg/kg. In a few lines: as §1
Data set [4] concerns Mus musculus. In words: Antiinflammatory activity in ovalbumin-sensitized Balb/c mouse asthma model model assessed as reduction in IgE level in serum at 10 mg/kg, ip after 48 hrs of last dose by ELISA. Format: functional, organism-based. Set-up: dose 10 mg/kg. In outline:
as §1
Background: An ELISA detects its analyte on a solid surface through an enzyme-linked reagent.

For data set [5], the target named is Transcription factor p65 (Homo sapiens) (UniProt Q04206). In words: Inhibition of TNFalpha/IL4/IL1-beta-induced NFkappaB p65 nuclear translocation in human A549 cells at 50 uM after 15 mins by Western blotting analysis. Type of data set: cell-based. The settings on record: in the assay text read “after 1 hr” for “after 15 mins”. In outline:
(§3)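 Nuclear extracts were western blotted for p65 or phospho-STAT6, with bands normalized to PCNA by densitometry over three experiments.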
(In general: In western blotting, separated proteins are transferred to a membrane and probed.)

The test system of data set [6] is Mus musculus. In words: Antiinflammatory activity in ovalbumin-sensitized Balb/c mouse asthma model model assessed as reduction of goblet cell hyperplasia in lungs at 10 mg/kg, ip by PAS staining. Format: functional, organism-based. Set-up: dose 10 mg/kg. In a few lines: as §1
Data set [7] has as its system A549. In words: Inhibition of TNFalpha/IL4/IL1-beta-induced CCL11 secretion in human A549 cells at 5 uM treated 1 hr before TNFalpha/IL4/IL1-beta stimulation measured after 24 hrs by ELISA. Type of data set: functional. In outline: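 Confluent A549 cells were held in serum-free RPMI for 24 h, pretreated 1 h with 0-50 μM, then stimulated with IL-1β (10 ng ml⁻¹), TNF-α (100 ng ml⁻¹) and IL-4 (100 ng ml⁻¹) for 24 h. Eotaxin in the supernatant was measured by ELISA; three independent experiments were run.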

For data set [8], the target named is T1, Signal transducer and activator of transcription 6 (Homo sapiens) (UniProt P42226).
T1 sequence (whole entry): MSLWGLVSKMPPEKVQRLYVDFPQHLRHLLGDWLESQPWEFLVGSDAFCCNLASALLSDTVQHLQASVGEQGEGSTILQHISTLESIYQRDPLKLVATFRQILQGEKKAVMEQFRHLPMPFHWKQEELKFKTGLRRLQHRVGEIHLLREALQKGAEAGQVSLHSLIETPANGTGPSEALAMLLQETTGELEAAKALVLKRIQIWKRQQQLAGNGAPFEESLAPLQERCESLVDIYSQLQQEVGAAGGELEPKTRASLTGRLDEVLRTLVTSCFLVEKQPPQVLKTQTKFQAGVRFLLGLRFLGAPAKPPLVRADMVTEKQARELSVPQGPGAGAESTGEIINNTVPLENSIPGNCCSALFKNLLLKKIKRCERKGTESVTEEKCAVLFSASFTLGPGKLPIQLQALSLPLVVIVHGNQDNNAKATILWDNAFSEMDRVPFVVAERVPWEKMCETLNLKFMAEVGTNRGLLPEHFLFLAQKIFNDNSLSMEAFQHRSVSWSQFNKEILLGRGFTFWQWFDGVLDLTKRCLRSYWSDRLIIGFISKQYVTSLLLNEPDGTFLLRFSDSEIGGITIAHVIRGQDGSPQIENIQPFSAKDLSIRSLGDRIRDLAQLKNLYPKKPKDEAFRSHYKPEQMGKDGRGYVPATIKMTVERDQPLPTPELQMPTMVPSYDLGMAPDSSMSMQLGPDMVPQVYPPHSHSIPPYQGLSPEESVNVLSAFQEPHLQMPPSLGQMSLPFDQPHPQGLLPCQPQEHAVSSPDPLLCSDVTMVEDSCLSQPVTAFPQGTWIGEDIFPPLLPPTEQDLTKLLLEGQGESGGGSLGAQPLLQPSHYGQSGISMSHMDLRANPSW
Briefly: Inhibition of TNFalpha/IL4/IL1-beta-induced STAT6 phosphorylation in human A549 cells at 50 uM after 15 mins by Western blotting analysis. Type of data set: cell-based. The settings on record: in the assay text read “after 1 hr” for “after 15 mins”. In outline: as §3

In data set [9] the test system is Mus musculus. In words: Antiinflammatory activity in ovalbumin-sensitized Balb/c mouse asthma model model assessed as reduction of eosinophils, neutrophils, lymphocytes, and macrophages level in BAL fluid at 10 mg/kg, ip. Type of data set: functional, organism-based. Set-up: dose 10 mg/kg. In a few lines: as §1
Data set [10] deals with Mus musculus. In words: Antiinflammatory activity in ovalbumin-sensitized Balb/c mouse asthma model model assessed as reduction of eosinophils infiltration in lungs at 10 mg/kg, ip by hematoxylin and eosin staining. Type of data set: functional, organism-based. Set-up: dose 10 mg/kg. In a few lines: as §1
Data set [11] relates to Mus musculus. In words: Antiinflammatory activity in ovalbumin-sensitized Balb/c mouse asthma model model assessed as reduction in methacholine-induced airway hyperresponsiveness at 10 mg/kg, ip. Format: functional, organism-based. Set-up: dose 10 mg/kg. In outline: as §2
Data set [12] relates to A549. Briefly: Cytotoxicity against human A549 cells assessed as cell viability at 50 uM after 24 hrs by MTS assay. Type of data set: cell-based. To be noted: a549, 24 h. In outline:
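A549 cells were seeded at 2×10⁴ cells per well and grown 24 h at 37 °C, then exposed to 0, 5, 10 or 50 μM for 24 h. MTS reagent was added for a further 4 h and absorbance read at 490 nm; assays were run in triplicate.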
A general note: Formazan colour is commonly taken as a measure of viable cells.

Data set [13] deals with Mus musculus. In words: Antiinflammatory activity in ovalbumin-sensitized Balb/c mouse asthma model model assessed as reduction of airway smooth muscle thickness in lungs at 10 mg/kg, ip by IHC staining. Type of data set: functional, organism-based. Set-up: dose 10 mg/kg. The settings on record: Muscle tissue. In a few lines:
as §1

Active and inactive are the calls of the source. The rule behind the calls is not given here.

Chain of Transcription factor p65 (Homo sapiens) (Q04206 whole entry): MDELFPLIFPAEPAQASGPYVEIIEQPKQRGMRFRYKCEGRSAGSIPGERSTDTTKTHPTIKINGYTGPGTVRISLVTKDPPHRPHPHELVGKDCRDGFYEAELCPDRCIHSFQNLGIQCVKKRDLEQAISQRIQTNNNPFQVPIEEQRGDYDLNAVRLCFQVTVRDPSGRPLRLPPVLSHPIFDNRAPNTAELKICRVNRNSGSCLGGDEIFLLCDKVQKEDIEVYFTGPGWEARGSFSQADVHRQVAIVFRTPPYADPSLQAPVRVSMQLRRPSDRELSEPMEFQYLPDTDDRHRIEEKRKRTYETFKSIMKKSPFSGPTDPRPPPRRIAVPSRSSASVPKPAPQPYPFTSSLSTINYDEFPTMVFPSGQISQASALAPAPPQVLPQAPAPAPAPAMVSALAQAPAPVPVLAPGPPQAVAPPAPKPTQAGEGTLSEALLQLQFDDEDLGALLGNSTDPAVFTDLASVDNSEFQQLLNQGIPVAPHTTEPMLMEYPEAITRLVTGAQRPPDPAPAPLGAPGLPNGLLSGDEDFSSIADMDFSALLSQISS

For `C[C@@H]1C[C@H]2[C@@H]3CCC4=CC(=O)C=C[C@]4(C)[C@@]3(F)[C@@H](O)C[C@]2(C)[C@@]1(O)C(=O)CO`, the result in the data set on Mus musculus [1], in the data set with Mus musculus [2] and with Mus musculus [3] was Active.

For the compound `COc1cc(-c2cc3c(C(C)=O)c(C)oc(=O)c3c(=O)o2)cc(OC)c1OC`, the outcome in the data set with Mus musculus [4], in the data set on Mus musculus [6], in the data set on Mus musculus [9], with Mus musculus [10], in the data set on Mus musculus [11] and with Mus musculus [13] was Active. For the same compound, the inhibition (in general, the relative decrease from the control value, in per cent) in data set [5] was “inactive”. In the data set on A549 [7], this compound displayed an inhibition at 5 µM of 75%. Also, the inhibition result in [8] is “Active”. The Activity entry in the data set on A549 [12] was “Non-toxic”.

For the origin of these results see ChEMBL document CHEMBL2440088, “A synthetic compound, 4-acetyl-3-methyl-6-(3,4,5-trimethoxyphenyl)pyrano[3,4-c]pyran-1,8-dione, ameliorates ovalbumin-induced asthma” (Bioorg Med Chem, 2013).
